# The list is not random: actives were taken first. Their share in the collection is about 1.8%.
# APJ ag – APJ receptor agonism. CHO-K1 APJ PathHunter beta-arrestin, luminescence; 0% DMSO wells, 100% apelin. activation, % at 20 µM. P35414. actives 0.11% (n = 330,000);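 active means activation more than six SD over the plate average, tested at 20 µM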
#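 Assay system: engineered CHO-K1 APJ arrestin reporter cells; Amount: 1000 CHO-K1 reporter cells seeded per well; Dosing: one dose, 20 µM compound, 1% DMSO; Times: compound stimulation 90 min at 25 °C, detection 60 min; Measured by: luminescent beta-gal fragment complementation, chemiluminescent substrate; Read-out: APJ–arrestin association signal; Controls: DMSO vs Apelin-13 10 nM.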
# Beta2AR agonist – agonists of human beta-2 adrenergic receptor inducing internalization; Am2.2-beta2AR cells, FAP receptor internalization, flow cytometry; P07550; actives 0.43% (n = 340,000); response, % (concentration not given with the values);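 active means response above a set limit, near 3 SD of response in nonfluorescent compounds, cut at about 42% in these data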
# CCR6 antagonist – antagonists of human CCR6 receptor; P51684; inhibition, % at 20 µM; CHO-K1 CCR6 PathHunter beta-arrestin, luminescence, CCL20-stimulated; actives 0.49% (n = 340,000); AID 493098;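 active means compounds whose inhibition of the agonist-driven luminescence signal at 20 µM reaches about 50%, limit read from the data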;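 further: cells stimulated with CCL20 at 14 nM final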
# EBI2 antag – blocks human EBI2 receptor beta-arrestin signaling | P32249 | EBI2 beta-arrestin recruitment, luminescence, 7a,25-OHC stimulated | inhibition, % at 5 µM | actives 0.81% (n = 360,000) | AID 651636; in the data active means inhibition above about 38%;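 further: enzyme fragment complementation signal reports receptor beta-arrestin coupling in cells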
# CXCR6 inh – inhibitors of human CXCR6 receptor. CHO-K1 PathHunter CXCR6 beta-arrestin, luminescence. inhibition, % at 20 µM. actives 0.36% (n = 360,000); in the data active means inhibition above about 34%, passing the limit was not always enough;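 further: antagonist mode with CXCL16 agonist at 10 nM final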
# Target sequence (O00574 whole entry, looked up): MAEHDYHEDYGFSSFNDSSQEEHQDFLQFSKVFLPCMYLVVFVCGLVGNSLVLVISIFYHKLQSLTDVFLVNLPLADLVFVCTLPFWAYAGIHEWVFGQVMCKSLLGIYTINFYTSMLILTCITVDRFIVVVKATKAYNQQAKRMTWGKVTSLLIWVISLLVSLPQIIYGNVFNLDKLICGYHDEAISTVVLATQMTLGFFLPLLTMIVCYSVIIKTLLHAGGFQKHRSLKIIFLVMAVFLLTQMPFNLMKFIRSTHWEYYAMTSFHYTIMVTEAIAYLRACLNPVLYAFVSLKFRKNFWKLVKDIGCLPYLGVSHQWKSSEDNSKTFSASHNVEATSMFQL
# APJ antag – antagonists of human APJ apelin receptor | actives 0.32% (n = 330,000) | CHO-K1 APJ beta-arrestin complementation, luminescence | inhibition, % at 20 µM;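 active means inhibition above about 40% at 20 µM, limit read from the data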;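 further: cells challenged with 10 nM apelin-13 agonist together with compound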
# A number is an active result; 0 = inactive; - = no result given.
SMILES,APJ ag,Beta2AR agonist,CCR6 antagonist,EBI2 antag,CXCR6 inh,APJ antag
COc1cc(/C=C/c2ccc3cccc(O)c3n2)c(Br)cc1O,0,0,-,0,0,0
Cc1nn(-c2ccccc2)c(Cl)c1CN(C(=O)CCl)c1cccc2ccccc12,0,0,0,60,0,0
CCOC(=O)CN(C(=O)CSc1nnc(COc2ccc(OC)cc2)n1C)c1ccccc1,0,0,0,52,0,0
CCc1nc2c(OCCOc3ccc(F)cc3)cccn2c1N(C=O)Cc1ccccc1,-,-,-,0,0,-
Cc1ccc(S(=O)(=O)N2CCCCC2)cc1NC(=O)Cn1ncc(Cl)c(Cl)c1=O,0,0,0,63,0,0
COc1cccc(OCC(O)CN2CCC(CN3C(=O)c4cccc5cccc(c45)C3=O)CC2)c1 (centres undefined),0,0,0,0,0,0
O=C(Cc1csc(N2CCOCC2)n1)N/N=C/c1ccc(O)c(O)c1O,-,46,0,0,0,-
O=C1[C@H]2[C@@H]3CCN1CCC[C@@H]2C=C[C@@H]3c1ccc(Br)cc1,-,-,-,0,0,-
COc1ccc(NC(=O)COC(=O)c2cc([N+](=O)[O-])ccc2N2CCOCC2)cc1,0,0,113,0,0,0
COc1cc(/C=C2\SC(=S)N(NC(=O)c3ccncc3)C2=O)ccc1O,0,0,53,0,0,0
COc1ccccc1C(=O)NNC(=S)NC(=O)c1cc(OC)c(OC)c(OC)c1,0,0,58,0,0,0
O=C(c1c[nH]c(C(=O)C(Cl)(Cl)Cl)c1)c1c(F)cccc1F,0,46,0,0,0,0
CCOC(=O)c1c(SCCN2CCCCC2)n(-c2ccccc2)c(=S)n(-c2ccccc2)c1=O,-,0,99,0,86,-
CC(Oc1ccccc1)C(=O)N1CCC2(CC1)Oc1ccc(F)cc1C(=O)C21CC(c2ccccc2)=NO1 (centres undefined),0,0,0,50,0,0
CCC1Cc2[nH]c(=S)[nH]c(=O)c2C(c2ccc(F)cc2)O1 (centres undefined),-,-,-,0,0,-
O=C(/C=C1\NC2(CCCC2)Cc2ccccc21)N1CCOCC1,0,0,0,0,0,0
Cc1nc(NC(=O)CSc2nc3cccnc3n2C2CCCCC2)sc1C,0,0,0,0,0,0
COc1ccc(CNC(=O)C[C@@H]2C=C[C@@H](NS(=O)(=O)c3cccc(OC)c3)[C@@H](CO)O2)cc1,-,-,-,0,-,-
Cc1cc(S(=O)(=O)Nc2ccc(C(=O)NCc3cccnc3)cc2)ccc1F,0,0,0,0,0,0
Cc1cc(C)n2nc(C(=O)Nc3ccc(S(=O)(=O)N4CCCCC4)cc3)nc2n1,0,0,0,0,0,0
CN1/C(=C/C(=O)c2nc(S(C)(=O)=O)ncc2Cl)C(C)(C)c2ccccc21,0,48,0,58,0,0
COc1ccc(-n2nc3c(N4CCC(C(=O)NCc5ccccc5C)CC4)nnc(C)c3c2C)cc1,0,82,51,0,0,0
C/C=C(/CCC1NCCc2c1[nH]c1ccccc21)[Si](C)(C)C (centres undefined),-,0,51,0,0,-
Nc1ccccc1Sc1nc2ccccc2[nH]1,0,0,0,64,0,0
O=C(N/N=C/c1ccc(O)cc1)c1ccc(COc2cc(Cl)ccc2Cl)o1,0,49,0,0,0,0
SMILES,APJ ag,Beta2AR agonist,CCR6 antagonist,EBI2 antag,CXCR6 inh,APJ antag
COc1cc(N)c(Cl)cc1C(=O)OCC(=O)N1CCCCCC1,0,0,0,0,0,0
CCCCC(=O)N/N=C/c1ccc(Sc2cccc3cccnc23)o1,0,49,0,0,0,0
N#CC1(NC(=O)CSc2nnc(C3CC3)n2C2CC2)CCCCC1,0,0,0,0,0,0
COc1cc2nc(C3CCC3)nc(N3CCN(c4ccccn4)CC3)c2cc1OC,0,0,0,52,0,0
Oc1cccc2ccc(/C=C/c3ccccc3Br)nc12,0,0,62,0,0,0
COc1cc(Br)c(/C=C/c2ccc3cccc(O)c3n2)cc1OC,0,0,0,0,0,0
Cc1ccc(CNc2ncc(-c3ccccc3)n2C)o1,0,0,0,0,0,0
CCCN(CCC)S(=O)(=O)c1ccc(NC(=O)Cc2cccs2)cc1,0,0,0,0,0,0
COc1cc(/C=C2\SC(=S)N(NS(=O)(=O)c3ccc(C)cc3)C2=O)ccc1O,0,0,0,0,37,0
CSCCC(NC(=O)c1ccco1)C(=O)NCC1CCCO1 (centres undefined),0,0,0,0,0,0
O=C1C=CC(O)(c2cc(=O)c3c(O)cc(O)cc3o2)C=C1,0,45,0,0,0,0
N#C/C(=C\c1ccc(-c2ccccc2[N+](=O)[O-])o1)C(=O)Nc1nc(-c2cccs2)cs1,0,0,51,0,0,0
Cc1ccc(S(=O)(=O)N2CCN(C(=O)c3ccc(-n4cncn4)c([N+](=O)[O-])c3)CC2)cc1C,0,0,0,0,0,0
CC(=O)Oc1oc(-c2ccccc2)nc1/C=N/c1ccccn1,0,64,51,0,0,0
COc1cc(/C=C2\SC(=S)N(Nc3ccccc3)C2=O)cc(OC)c1OC,0,0,51,0,0,0
CCOc1ccc(NC(=O)c2ccc(NS(=O)(=O)c3cccs3)cc2)cc1,0,0,0,0,0,0
Cc1ccn2c(Nc3ccccc3)c(-c3ccccn3)nc2c1,0,0,0,0,0,49
Cc1ccc(NC(=O)c2ccc(CSc3ccccn3)cc2)c(O)c1,0,0,0,0,0,0
COc1ccc(-c2nc3ccc(C)cn3c2NCc2ccccc2)cc1SC1CCCCC1,0,0,0,0,0,0
CC(=O)N1c2ccc(S(=O)(=O)N3CCC(C(=O)NCc4ccc(C)cc4)CC3)cc2CC1C (centres undefined),0,0,0,0,0,0
O=C(N/N=C/c1ccncc1)c1cc2ccccc2cc1O,0,0,0,0,0,0
COc1ccc(C(=O)Nc2nnc(SCC(=O)NCc3ccco3)s2)c(OC)c1,0,0,0,0,0,0
CCCCn1c(NC(=O)c2ccc(F)cc2)c(C#N)c2nc3ccccc3nc21,0,-,-,-,-,56
C=C(C)Cn1c(CN(C)Cc2ccccc2)nc2c1c(=O)n(C)c(=O)n2C,0,0,0,0,0,0
CC1NC(=O)COC1c1ccccc1 (centres undefined),-,-,-,0,0,-
CC1(C)Cc2c(ccc3ccccc23)/C(=C/C(=O)N2CCCCC2)N1,0,0,64,0,0,0
Cc1ccc(NC(=O)CCNCc2ccco2)cc1S(=O)(=O)N(C)C,0,0,0,0,0,0
CCC(=O)NC1=C(Cl)C(=O)C(NC(=O)CC)=C(Cl)C1=O,0,0,-,0,84,0
Cc1ccc(C(=O)/C=C/c2ccccc2[N+](=O)[O-])cc1,0,63,0,0,0,0
COc1ccc(S(=O)(=O)N2CCCCC2)cc1NC(=O)C1CC(=O)N(Cc2ccccc2)C1 (centres undefined),0,0,0,0,0,0

# High-throughput results (PubChem)
